From ChEMBL document CHEMBL2046349, “Synthesis of pacidamycin analogues via an Ugi-multicomponent reaction” (Bioorg Med Chem Lett, 2012)
pIC50: −log10 of the molar value. Converted amounts (≈) assume the structure as drawn.

How the values were obtained:
[1] = system: Pseudomonas aeruginosa; assay: Antimicrobial activity against Pseudomonas aeruginosa YYI65 (deltamexB) incubated at 35 degC for 20 hrs by microdilution broth method; assay type: functional; settings: YYI65, 20 h
Procedure, shortened: (§1)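 Broth microdilution per NCCLS in cation-adjusted Mueller-Hinton broth. Each compound serially diluted two-fold, and each […] inoculated at 5×10^4 CFU per 0.1 mL well. Plates incubated 35 °C for 20 h, then MIC scored.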

[2] = target: T1, Phospho-N-acetylmuramoyl-pentapeptide-transferase (Staphylococcus aureus, UniProt P0C1R8); assay: Inhibition of Staphylococcus aureus MraY using UDP-MurNAc-dansylpentapeptide substrate assessed as formation of dansylated lipid I incubated for 3 to 4 hrs by fluorometric assay
T1 sequence (P0C1R8 whole entry): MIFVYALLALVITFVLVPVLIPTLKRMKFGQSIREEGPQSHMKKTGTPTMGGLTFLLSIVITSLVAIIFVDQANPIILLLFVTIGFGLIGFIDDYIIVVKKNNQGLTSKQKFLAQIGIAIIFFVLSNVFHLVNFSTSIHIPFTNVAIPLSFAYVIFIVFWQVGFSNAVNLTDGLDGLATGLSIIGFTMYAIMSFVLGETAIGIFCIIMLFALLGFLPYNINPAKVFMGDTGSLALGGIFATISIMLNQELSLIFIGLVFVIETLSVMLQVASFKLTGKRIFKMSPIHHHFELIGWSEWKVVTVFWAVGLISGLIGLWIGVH
Procedure, shortened: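 Purified S. aureus MraY with UDP-MurNAc-dansylpentapeptide as substrate. Dansylated lipid I formation followed as fluorescence enhancement at ex 355 nm / em 535 nm. IC50 reported.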

[3] = system: Pseudomonas aeruginosa; assay: Antimicrobial activity against Pseudomonas aeruginosa ATCC 25619 incubated at 35 degC for 20 hrs by microdilution broth method; assay type: functional; settings: ATCC 25619, 20 h; procedure, shortened: as §1
[4] = system: Pseudomonas aeruginosa; assay: Antimicrobial activity against Pseudomonas aeruginosa SR 27156 incubated at 35 degC for 20 hrs by microdilution broth method; assay type: functional; settings: SR 27156, 20 h; procedure, shortened: as §1
[5] = system: Pseudomonas aeruginosa; assay: Antimicrobial activity against Pseudomonas aeruginosa PAO1 incubated at 35 degC for 20 hrs by microdilution broth method; assay type: functional; settings: PAO1, 20 h; procedure, shortened: as §1

Compound | MIC [1] [µg/mL] | pIC50 [2] | MIC [3] [µg/mL] | MIC [4] [µg/mL] | MIC [5] [µg/mL]
C[C@H](N)C(=O)N(C)[C@@H](C)[C@H](NC(=O)[C@H](C)NC(=O)N[C@@H](Cc1c[nH]c2ccccc12)C(=O)O)C(=O)N/C=C1/C[C@@H](O)[C@H](n2ccc(=O)[nH]c2=O)O1 [PACIDAMYCIN D] | 16 (≈ 22.5 µM) | 7.66 | 16 (≈ 22.5 µM) | 16 (≈ 22.5 µM) | 64 (≈ 89.9 µM)
C[C@H](NC(=O)N[C@@H](Cc1c[nH]c2ccccc12)C(=O)O)C(=O)N[C@@H](C(=O)N/C=C1\O[C@@H](n2ccc(=O)[nH]c2=O)[C@H](O)[C@@H]1O)[C@H](C)N(C)C(=O)[C@@H](Cc1cccc(O)c1)NC(=O)CN | > 32 | 5.05 | > 32 | > 32 | > 32
C[C@H](N)C(=O)N(C)[C@@H](C)[C@@H](NC(=O)[C@H](C)NC(=O)N[C@@H](Cc1c[nH]c2ccccc12)C(=O)O)C(=O)N/C=C1\O[C@@H](n2ccc(=O)[nH]c2=O)[C@H](O)[C@@H]1O | > 32 | 5.40 | > 32 | > 32 | > 32
C[C@H](NC(=O)N[C@@H](Cc1c[nH]c2ccccc12)C(=O)O)C(=O)N[C@H](C(=O)N/C=C1\O[C@@H](n2ccc(=O)[nH]c2=O)[C@H](O)[C@@H]1O)[C@H](C)N(C)C(=O)CN | > 32 | 7.19 | > 32 | > 32 | > 32
C[C@H](N)C(=O)N(C)[C@@H](C)[C@H](NC(=O)[C@H](C)NC(=O)N[C@@H](Cc1c[nH]c2ccccc12)C(=O)O)C(=O)N/C=C1\O[C@@H](n2ccc(=O)[nH]c2=O)[C@H](O)[C@@H]1O | 8 (≈ 11 µM) | 7.38 | 16 (≈ 22 µM) | 16 (≈ 22 µM) | 32 (≈ 44 µM)

Other lines, results leading:

MIC [1] [µg/mL] | pIC50 [2] | MIC [3] [µg/mL] | MIC [4] [µg/mL] | MIC [5] [µg/mL] | Compound
16 (≈ 18.2 µM) | 7.66 | 32 (≈ 36.5 µM) | 16 (≈ 18.2 µM) | > 32 | C[C@H](NC(=O)N[C@@H](Cc1c[nH]c2ccccc12)C(=O)O)C(=O)N[C@H](C(=O)N/C=C1\O[C@@H](n2ccc(=O)[nH]c2=O)[C@H](O)[C@@H]1O)[C@H](C)N(C)C(=O)[C@H](Cc1cccc(O)c1)NC(=O)CN
> 32 | 6.19 | > 32 | > 32 | > 32 | C[C@H](NC(=O)N[C@@H](Cc1c[nH]c2ccccc12)C(=O)O)C(=O)N[C@@H](C(=O)N/C=C1\O[C@@H](n2ccc(=O)[nH]c2=O)[C@H](O)[C@@H]1O)[C@H](C)N(C)C(=O)[C@H](Cc1cccc(O)c1)NC(=O)CN
> 32 | 5.40 | > 32 | > 32 | > 32 | C[C@H](NC(=O)N[C@@H](Cc1c[nH]c2ccccc12)C(=O)O)C(=O)N[C@H](C(=O)N/C=C1\O[C@@H](n2ccc(=O)[nH]c2=O)[C@H](O)[C@@H]1O)[C@H](C)N(C)C(=O)[C@H](Cc1ccc(O)cc1)NC(=O)CN
